Measurements taken from ChEMBL document CHEMBL1153527, “Discovery of a novel series of quinolone and naphthyridine derivatives as potential topoisomerase I inhibitors by scaffold modification” (J Med Chem, 2009).
In brackets after ≈: the same amount, converted by molar mass. Activity calls are given as the source filed them. No cut-off for these calls is given here.

Tests used:
Bel-7402 = assay: Cytotoxicity against human Bel7402 cells after 48 hrs by MTT assay; type: functional, cell-based; details: Bel-7402, 48 h
A549 = assay: Cytotoxicity against human A549 cells expressing wild type p53 after 48 hrs by SRB assay; type: functional, cell-based; details: A549, 48 h
Method in brief: (§1)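 Cell lines came from CCRC, Taiwan. Cells were seeded at about 5 × 10^3 per well and left overnight. They were then given serum-free medium containing 0-10 μM compound (0.08-10 μM serial dilutions) for 48 h at 37 °C. Cells were fixed with TCA (10% final), stained with SRB (0.4% final), and the dye was dissolved in 10 mM Tris with A515 read. IC50 was taken from a fitted log concentration-response curve.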

U-937 = assay: Cytotoxicity against human U937 cells expressing p53 mutant after 48 hrs by SRB assay; type: functional, cell-based; details: U-937, 48 h
HT-29 [1] = assay: Cytotoxicity against human HT-29 cells expressing p53 mutant after 48 hrs by SRB assay; type: functional, cell-based; details: HT-29, 48 h; method in brief: as §1
HT-29 [2] = assay: Cytotoxicity against human HT-29 cells after 48 hrs by MTT assay; type: functional, cell-based; details: HT-29, 48 h
Method in brief: (§2)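 Cells were seeded at about 5 × 10^3 per well, then given serum-free medium containing 0-10 μM test compound for 48 h at 37 °C. MTT was added at 0.5 mg/mL final for 4 h at 37 °C. Formazan was dissolved in DMSO and OD570 read. IC50 values (50% cell death) came from a fitted log concentration-response curve.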

[3] = biological target: T1, DNA topoisomerase 1 (Homo sapiens) (UniProt P11387); assay: Induction of human recombinant topoisomerase 1-mediated cleavage of 32P-labeled linearized pRYG plasmid DNA at 2.5 uM after 30 mins by agarose gel electrophoresis
T1 sequence (whole entry): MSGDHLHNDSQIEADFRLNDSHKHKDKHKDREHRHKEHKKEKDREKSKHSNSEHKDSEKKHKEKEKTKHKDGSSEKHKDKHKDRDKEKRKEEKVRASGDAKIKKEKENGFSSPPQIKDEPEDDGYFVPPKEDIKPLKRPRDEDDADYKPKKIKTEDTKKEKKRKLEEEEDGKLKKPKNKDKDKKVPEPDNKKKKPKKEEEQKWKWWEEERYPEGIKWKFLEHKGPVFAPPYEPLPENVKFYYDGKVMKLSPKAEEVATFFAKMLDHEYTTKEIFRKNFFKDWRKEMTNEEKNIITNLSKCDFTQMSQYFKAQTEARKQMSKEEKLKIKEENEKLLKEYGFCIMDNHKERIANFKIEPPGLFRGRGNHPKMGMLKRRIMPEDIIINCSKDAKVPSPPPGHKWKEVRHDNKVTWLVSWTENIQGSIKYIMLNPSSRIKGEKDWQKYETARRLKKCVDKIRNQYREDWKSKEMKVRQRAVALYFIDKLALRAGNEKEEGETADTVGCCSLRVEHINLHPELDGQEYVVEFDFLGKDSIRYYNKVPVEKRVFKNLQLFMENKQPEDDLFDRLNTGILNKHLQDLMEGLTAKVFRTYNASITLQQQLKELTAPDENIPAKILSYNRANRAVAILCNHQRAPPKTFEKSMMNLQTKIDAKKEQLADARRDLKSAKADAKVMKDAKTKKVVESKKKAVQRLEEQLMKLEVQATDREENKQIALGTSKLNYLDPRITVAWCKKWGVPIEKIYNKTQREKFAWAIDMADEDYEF
Method in brief: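 Recombinant human Top I was incubated with HindIII-linearised pRYG plasmid, 3'-end-labelled with [α-32P]dCTP by Klenow fill-in (about 100000 cpm per reaction). Reactions were stopped with SDS and proteinase K at 45 °C, alkali-denatured, run on a 1% agarose gel and autoradiographed.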

MCF7 = assay: Cytotoxicity against estrogen receptor-positive human MCF7 cells expressing wild type p53 after 48 hrs by SRB assay; type: functional, cell-based; details: MCF7, 48 h; method in brief: as §1
SK-OV-3 = assay: Cytotoxicity against human SKOV3 cells after 48 hrs by MTT assay; type: functional, cell-based; details: SK-OV-3, 48 h; method in brief: as §2
Mus musculus = assay: Toxicity in athymic BALB/c nude mouse xenografted with human HT-29 cells assessed as morbidity at 75 mg/kg, ip for 10 days measured after 30 days; type: organism-based; design: dose 75 mg/kg, route intraperitoneal; details: in vivo, 720 h
Method in brief: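 Nude mouse HT-29 xenograft model as above: female athymic BALB/c, 18-22 g, n=6 per group. Dosing was i.p. daily in 400 μL for 10 consecutive days at 75 or 150 mg/kg, with saline controls. Body weight and tumour volume were recorded every 4 days, and the study ended on day 30. Weights were compared with controls by Student's t test.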

THP-1 = assay: Cytotoxicity against human THP1 cells expressing p53 mutant after 48 hrs by SRB assay; type: functional, cell-based; details: THP-1, 48 h
PC-3 = assay: Cytotoxicity against p53-deficient human PC3 cells after 48 hrs by SRB assay; type: functional, cell-based; details: PC-3, 48 h; method in brief: as §1
[4] = Cytotoxicity against p53-deficient human Hep3B cells after 48 hrs by SRB assay; type: functional, cell-based, Hep 3B2; method in brief: as §1
[5] = biological target: T1, DNA topoisomerase 1 (Homo sapiens); assay: Induction of human topoisomerase 1-mediated chromosomal DNA strand breaks in HT-29 cells at 10 uM after 1 hr by comet assay; type: cell-based
Method in brief: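 HT-29 cells were seeded at 1 × 10^4 per well and attached overnight, then treated for 1 h. Untreated cells served as negative control. Cells in low-melting agarose on precoated slides were lysed at pH 10.5 for 30 min at 4 °C and unwound in 300 mM NaOH/1 mM EDTA (pH >13) for 30 min at 4 °C. Electrophoresis ran 10 min at 16 V, with SYBR Gold staining. Read-out was mean % tail DNA from ≥50 nuclei, duplicates in three independent experiments.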

HT-29 [6] = assay: Reduction in topoisomerase 1 expression in human HT-29 cells by immunocytochemistry; type: functional, cell-based
Method in brief: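 HT-29 and SKOV-3 cells were grown on slides and treated with compound at several concentrations, with an untreated control. Cells were fixed and permeabilised, and endogenous peroxidase was quenched with 0.3% H2O2/methanol. After blocking with 10% goat serum, slides were stained with anti-Top I (1:100, 10 h), then biotinylated secondary and avidin-biotin-HRP, and developed with DAB.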

HeLa = assay: Cytotoxicity against p53-deficient human HeLa cells after 48 hrs by SRB assay; type: functional, cell-based; method in brief: as §1
HT-29 [7] = assay: Induction of apoptosis in human HT-29 cells assessed as apoptotic cells at 10 ug/mL after 24 hrs by annexin V/propidium iodide-based flow cytometry; type: functional
Method in brief: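 SKOV-3 or HT-29 cells (1-5 × 10^6 cells/mL) were incubated with 0, 5 or 10 μg/mL compound for 24 h. They were then washed and stained with EGFP-Annexin V/PI and analysed immediately by flow cytometry. Annexin V+/PI− cells were scored as apoptotic; PI-permeant cells were scored as necrotic.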

[8] = Solubility in assay condition at 50 uM; type: physicochemical

Activity [3]: Active
Activity [5]: 48%
solubility [8]: Insoluble
Compound: CCn1cc(-c2nc3ccc([N+](=O)[O-])cc3o2)c(=O)c2cc(F)c(N3CCNC(C)C3)c(F)c21 (stereo not drawn)
IC50 (Bel-7402): 200 nM
GI50 (A549): 800 nM
IC50 (A549): 1500 nM
IC50 (U-937): 1400 nM
GI50 (HT-29 [1]): 1000 nM
IC50 (HT-29 [1]): 5.5 µM
IC50 (HT-29 [2]): 0.37 µg/mL (≈ 0.788 µM)
GI50 (MCF7): 3000 nM
IC50 (MCF7): 6.8 µM
IC50 (SK-OV-3): 0.55 µg/mL (≈ 1.17 µM)
Activity (Mus musculus): Non-toxic
IC50 (THP-1): 3.5 µM
GI50 (PC-3): 3.3 µM
IC50 (PC-3): 4.2 µM
GI50 [4]: 1500 nM
IC50 [4]: 3.9 µM
Activity (HT-29 [6]): Dose-dependent effect
GI50 (HeLa): 1100 nM
IC50 (HeLa): 2400 nM
Activity (HT-29 [7]): 35.9%
